Converted amounts (≈) assume the structure as drawn. The source made the active and inactive calls. The calls are words filed in the database; no cut-off is given here.
Tests used:
Mus musculus = assay: Antiinflammatory activity in mouse assessed as inhibition of carrageenan-induced increase in paw volume at 200 mg/kg administered 1 hr prior to carrageenan challenge measured after 3 hrs relative to control; type: functional
In short: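 Mice were fasted 2 h and placed in groups of five. Controls received saline i.p. Phenylbutazone was given at 100 mg/kg i.p., curcumin at 200 mg/kg i.p., and derivatives at 200 mg/kg. After 1 h, 0.1 mL of 1% carrageenan in saline was injected subplantar into the right hind paw. Paw volume was followed by plethysmometer for 3 h, and % inhibition was calculated as (Vc − Vt)/Vc × 100.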

HCT-116 = assay: Cytotoxicity against human HCT116 cells after 24 hrs by MTT assay; type: functional, cell-based
In short: (§1)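 The MTT assay seeded 5 × 10⁴ cells per well and grew them 24 h in RPMI 1640 with compound at 2.5–200 µM. Medium without cells was the blank and adriamycin the positive control. MTT was added for 4 h at 37 °C, formazan was solubilised, and absorbance was read at 570 nm. IC50 is the concentration that cuts viability 50% against untreated cells.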

QG-56 = assay: Cytotoxicity against human QG56 cells after 24 hrs by MTT assay; type: functional, cell-based; in short: as §1
HeLa = assay: Cytotoxicity against human HeLa cells after 24 hrs by MTT assay; type: functional, cell-based; in short: as §1
HepG2 = assay: Cytotoxicity against human HepG2 cells after 24 hrs by MTT assay; type: functional, cell-based; in short: as §1
Trichoderma viride [1] = assay: Antifungal activity against Trichoderma viride MTCC 1107 after 48 hrs; type: functional; settings: MTCC 1107, 48 h
Trichoderma viride [2] = assay: Antifungal activity against Trichoderma viride MTCC 1107 assessed as zone of inhibition at 20 uM after 48 hrs by disc diffusion method; type: functional
In short: (§2)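 Spores from 4-day potato dextrose agar cultures, suspended in sterile water at 1.5 × 10⁵ CFU/mL. 0.2 mL was spread on potato dextrose agar. 5 mm filter-paper discs soaked with test compound were laid on the lawn. Incubation was 48 h at 28 °C, then the inhibition zone was measured in mm. Fluconazole was the positive control and acetone the negative control.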

Trichoderma viride [3] = assay: Antifungal activity against Trichoderma viride MTCC 1107 assessed as zone of inhibition at 40 uM after 48 hrs by disc diffusion method; type: functional; settings: MTCC 1107, 48 h, read-out: IZ; in short: as §2
Trichoderma viride [4] = assay: Antifungal activity against Trichoderma viride MTCC 1107 assessed as zone of inhibition at 80 uM after 48 hrs by disc diffusion method; type: functional; settings: MTCC 1107, 48 h, read-out: IZ; in short: as §2
Curvularia lunata [5] = assay: Antifungal activity against Curvularia lunata MTCC 581 after 48 hrs; type: functional; settings: MTCC 581, 48 h
Curvularia lunata [6] = assay: Antifungal activity against Curvularia lunata MTCC 581 assessed as zone of inhibition at 20 uM after 48 hrs by disc diffusion method; type: functional; in short: as §2
Curvularia lunata [7] = assay: Antifungal activity against Curvularia lunata MTCC 581 assessed as zone of inhibition at 40 uM after 48 hrs by disc diffusion method; type: functional; settings: MTCC 581, 48 h, read-out: IZ; in short: as §2
Aspergillus flavus [8] = assay: Antifungal activity against Aspergillus flavus MTCC 1021 after 48 hrs; type: functional
Curvularia lunata [9] = assay: Antifungal activity against Curvularia lunata MTCC 581 assessed as zone of inhibition at 80 uM after 48 hrs by disc diffusion method; type: functional; settings: MTCC 581, 48 h, read-out: IZ; in short: as §2
Aspergillus flavus [10] = assay: Antifungal activity against Aspergillus flavus MTCC 1021 assessed as zone of inhibition at 80 uM after 48 hrs by disc diffusion method; type: functional; in short: as §2
Aspergillus niger [11] = assay: Antifungal activity against Aspergillus niger MTCC 1108 after 48 hrs; type: functional; settings: MTCC 1108, 48 h
Aspergillus niger [12] = assay: Antifungal activity against Aspergillus niger MTCC 1108 assessed as zone of inhibition at 20 uM after 48 hrs by disc diffusion method; type: functional; in short: as §2
Aspergillus niger [13] = assay: Antifungal activity against Aspergillus niger MTCC 1108 assessed as zone of inhibition at 40 uM after 48 hrs by disc diffusion method; type: functional; settings: MTCC 1108, 48 h, read-out: IZ; in short: as §2
Aspergillus niger [14] = assay: Antifungal activity against Aspergillus niger MTCC 1108 assessed as zone of inhibition at 80 uM after 48 hrs by disc diffusion method; type: functional; settings: MTCC 1108, 48 h, read-out: IZ; in short: as §2
Escherichia coli [15] = assay: Antimicrobial activity against Escherichia coli ATCC 35218 after 24 hrs by broth micro serial dilution method; type: functional; settings: ATCC 35218, 24 h
In short: (§3)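 This was broth microdilution in autoclaved Mueller-Hinton broth. 150 µL of compound per well was serially diluted […], and 50 µL of test organism was added. Plates were incubated 24 h at 37 °C and optical density was read.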

Escherichia coli [16] = assay: Antimicrobial activity against Escherichia coli ATCC 35218 assessed as diameter of inhibition zone at 20 uM after 24 hrs by Kirby -Baur disc diffusion method; type: functional; settings: ATCC 35218, 24 h, read-out: DIZ
In short: (§4)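 Kirby-Bauer disc diffusion was used. Acetone stocks (160 µM) were serially doubled down to 80, 40 and 20 µM. 4 µL of each went onto 5 mm sterile paper discs, which were dried 30 min at 50 °C. Inoculum was 1.5 × 10⁸ CFU/mL diluted to 3 × 10² CFU/mL, and 50 µL was spread on Mueller-Hinton agar. After 24 h at 37 °C the inhibition-zone diameter was measured. Ciprofloxacin served as positive control.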

Escherichia coli [17] = assay: Antimicrobial activity against Escherichia coli ATCC 35218 assessed as diameter of inhibition zone at 40 uM after 24 hrs by Kirby -Baur disc diffusion method; type: functional; settings: ATCC 35218, 24 h, read-out: DIZ; in short: as §4
Escherichia coli [18] = assay: Antimicrobial activity against Escherichia coli ATCC 35218 assessed as diameter of inhibition zone at 80 uM after 24 hrs by Kirby -Baur disc diffusion method; type: functional; settings: ATCC 35218, 24 h, read-out: DIZ; in short: as §4
Pseudomonas aeruginosa [19] = assay: Antimicrobial activity against Pseudomonas aeruginosa ATCC 15499 after 24 hrs by broth micro serial dilution method; type: functional; settings: ATCC 15499, 24 h; in short: as §3
Pseudomonas aeruginosa [20] = assay: Antimicrobial activity against Pseudomonas aeruginosa ATCC 15499 assessed as diameter of inhibition zone at 20 uM after 24 hrs by Kirby -Baur disc diffusion method; type: functional; in short: as §4
Pseudomonas aeruginosa [21] = assay: Antimicrobial activity against Pseudomonas aeruginosa ATCC 15499 assessed as diameter of inhibition zone at 40 uM after 24 hrs by Kirby -Baur disc diffusion method; type: functional; in short: as §4
Pseudomonas aeruginosa [22] = assay: Antimicrobial activity against Pseudomonas aeruginosa ATCC 15499 assessed as diameter of inhibition zone at 80 uM after 24 hrs by Kirby -Baur disc diffusion method; type: functional; settings: ATCC 15499, 24 h, read-out: DIZ; in short: as §4
Salmonella typhi [23] = assay: Antimicrobial activity against Salmonella typhi ATCC 23564 after 24 hrs by broth micro serial dilution method; type: functional, Salmonella enterica subsp. enterica serovar Typhi; settings: Salmonella enterica, ATCC 23564, 24 h
Salmonella typhi [24] = assay: Antimicrobial activity against Salmonella typhi ATCC 23564 assessed as diameter of inhibition zone at 20 uM after 24 hrs by Kirby -Baur disc diffusion method; type: functional, Salmonella enterica subsp. enterica serovar Typhi; settings: Salmonella enterica, ATCC 23564, 24 h; read-out: DIZ
Salmonella typhi [25] = assay: Antimicrobial activity against Salmonella typhi ATCC 23564 assessed as diameter of inhibition zone at 40 uM after 24 hrs by Kirby -Baur disc diffusion method; type: functional, Salmonella enterica subsp. enterica serovar Typhi; settings: Salmonella enterica, ATCC 23564, 24 h; read-out: DIZ
Salmonella typhi [26] = assay: Antimicrobial activity against Salmonella typhi ATCC 23564 assessed as diameter of inhibition zone at 80 uM after 24 hrs by Kirby -Baur disc diffusion method; type: functional, Salmonella enterica subsp. enterica serovar Typhi; settings: Salmonella enterica, ATCC 23564, 24 h; read-out: DIZ
Bacillus cereus [27] = assay: Antimicrobial activity against Bacillus cereus MTCC 7350 after 24 hrs by broth micro serial dilution method; type: functional; settings: MTCC 7350, 24 h; in short: as §3
Bacillus cereus [28] = assay: Antimicrobial activity against Bacillus cereus MTCC 7350 assessed as diameter of inhibition zone at 20 uM after 24 hrs by Kirby -Baur disc diffusion method; type: functional; in short: as §4
Bacillus cereus [29] = assay: Antimicrobial activity against Bacillus cereus MTCC 7350 assessed as diameter of inhibition zone at 40 uM after 24 hrs by Kirby -Baur disc diffusion method; type: functional; in short: as §4
Bacillus cereus [30] = assay: Antimicrobial activity against Bacillus cereus MTCC 7350 assessed as diameter of inhibition zone at 80 uM after 24 hrs by Kirby -Baur disc diffusion method; type: functional; settings: MTCC 7350, 24 h, read-out: DIZ; in short: as §4
Staphylococcus aureus [31] = assay: Antimicrobial activity against Staphylococcus aureus ATCC 11632 after 24 hrs by broth micro serial dilution method; type: functional; settings: ATCC 11632, 24 h; in short: as §3
Staphylococcus aureus [32] = assay: Antimicrobial activity against Staphylococcus aureus ATCC 11632 assessed as diameter of inhibition zone at 20 uM after 24 hrs by Kirby -Baur disc diffusion method; type: functional; settings: ATCC 11632, 24 h, read-out: DIZ; in short: as §4
Staphylococcus aureus [33] = assay: Antimicrobial activity against Staphylococcus aureus ATCC 11632 assessed as diameter of inhibition zone at 40 uM after 24 hrs by Kirby -Baur disc diffusion method; type: functional; settings: ATCC 11632, 24 h, read-out: DIZ; in short: as §4
Staphylococcus aureus [34] = assay: Antimicrobial activity against Staphylococcus aureus ATCC 11632 assessed as diameter of inhibition zone at 80 uM after 24 hrs by Kirby -Baur disc diffusion method; type: functional; settings: ATCC 11632, 24 h, read-out: DIZ; in short: as §4

For `COc1cc(/C=C/C(O)=C/C(/C=C/c2ccc(O)c(OC)c2)=N/c2ccc(S(N)(=O)=O)cc2)ccc1O`, the inhibition in vivo at 200 mg/kg (Mus musculus) was 29%, the IC50 (HCT-116) was 50 µM and the IC50 (QG-56) was 100 µM. It also gave an IC50 (HeLa) of 100 µM, an IC50 (HepG2) of 50 µM and an MIC (Trichoderma viride [1]) of 80 µM (≈ 41.8 µg/mL). For the same compound, the “inhibition zone (IZ)” value (Trichoderma viride [2]) was “inactive”, the zone of inhibition at 40 µM (Trichoderma viride [3]) was 10 mm and the zone of inhibition at 80 µM (Trichoderma viride [4]) was 11 mm. For the same compound, the MIC (Curvularia lunata [5]) was 80 µM (≈ 41.8 µg/mL), the “inhibition zone (IZ)” value (Curvularia lunata [6]) was “inactive” and the zone of inhibition at 40 µM (Curvularia lunata [7]) was 9 mm. For the same compound, the MIC (Aspergillus flavus [8]) was “inactive”, the zone of inhibition at 80 µM (Curvularia lunata [9]) was 12 mm and the “inhibition zone (IZ)” value (Aspergillus flavus [10]) was “inactive”. For the same compound, the MIC (Aspergillus niger [11]) was 40 µM (≈ 20.9 µg/mL), the “inhibition zone (IZ)” value (Aspergillus niger [12]) was “inactive” and the zone of inhibition at 40 µM (Aspergillus niger [13]) was 9 mm. It also gave a zone of inhibition at 80 µM (Aspergillus niger [14]) of 11 mm, an MIC (Escherichia coli [15]) of 40 µM (≈ 20.9 µg/mL) and a zone of inhibition at 20 µM (Escherichia coli [16]) of 12 mm. It also gave a zone of inhibition at 40 µM (Escherichia coli [17]) of 13 mm, a zone of inhibition at 80 µM (Escherichia coli [18]) of 15 mm and an MIC (Pseudomonas aeruginosa [19]) greater than 80 µM. For the same compound, the “diameter of the inhibition zone (DIZ)” value (Pseudomonas aeruginosa [20]) was “inactive”, the “diameter of the inhibition zone (DIZ)” value (Pseudomonas aeruginosa [21]) was “inactive” and the zone of inhibition at 80 µM (Pseudomonas aeruginosa [22]) was 11 mm. It also gave an MIC (Salmonella typhi [23]) of 40 µM (≈ 20.9 µg/mL), a zone of inhibition at 20 µM (Salmonella typhi [24]) of 9 mm and a zone of inhibition at 40 µM (Salmonella typhi [25]) of 11 mm. The zone of inhibition at 80 µM (Salmonella typhi [26]) was 13 mm, the MIC (Bacillus cereus [27]) was greater than 80 µM and the “diameter of the inhibition zone (DIZ)” value (Bacillus cereus [28]) was “inactive”. The “diameter of the inhibition zone (DIZ)” value (Bacillus cereus [29]) was “inactive”, the zone of inhibition at 80 µM (Bacillus cereus [30]) was 9 mm and the MIC (Staphylococcus aureus [31]) was 40 µM (≈ 20.9 µg/mL). For the same compound, the zone of inhibition at 20 µM (Staphylococcus aureus [32]) was 10 mm, the zone of inhibition at 40 µM (Staphylococcus aureus [33]) was 13 mm and the zone of inhibition at 80 µM (Staphylococcus aureus [34]) was 14 mm.

Source: ChEMBL document CHEMBL2384906, “Biological activity, design, synthesis and structure activity relationship of some novel derivatives of curcumin containing sulfonamides” (Eur J Med Chem, 2013)
